In ChEMBL document CHEMBL4028805, “Phenylthiazole Antibacterial Agents Targeting Cell Wall Synthesis Exhibit Potent Activity in Vitro and in Vivo against Vancomycin-Resistant Enterococci” (J Med Chem, 2017):
Converted amounts (≈) assume the structure as drawn. The source made the active and inactive calls. The calls are words filed in the database; no cut-off is given here.

Experiments:
[1] = tested on: Bacillus subtilis; experiment: Antibacterial activity against Bacillus subtilis assessed as pool of membranes at 5 times MIC after 2 hrs in presence of methylsulfonyl methane by phase contrast microscopic analysis; assay type: functional
Procedure, shortened: (§1)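 B. subtilis grown in LB at 37 °C to OD600 ~0.2, then treated at 5 × MIC with MSM for osmotic stabilisation. At 2 h, stained with FM 4-64 (1 μg/mL), DAPI (1 μg/mL) and SYTOX Green (1 μg/mL). Imaged by deconvolution fluorescence and phase contrast microscopy.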

[2] = tested on: Enterococcus faecalis; experiment: Antibacterial activity against Enterococcus faecalis clinical isolates after 18 to 22 hrs by broth microdilution method; assay type: functional
Procedure, shortened: (§2)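 CLSI broth microdilution against panels of enterococcal isolates. E. faecalis grown in TSB, E. faecium in BHI, 37 °C for 18–22 h. MIC is the lowest concentration without visible growth. MIC50 is the value inhibiting 50% of isolates in each group.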

[3] = tested on: Enterococcus faecium; experiment: Bactericidal activity against Vancomycin-resistant Enterococcus faecium clinical isolates after 18 to 22 hrs by broth microdilution method; assay type: functional
Procedure, shortened: (§3)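 MBC follows the broth microdilution MIC. 5 μL aliquots spotted onto TSA (E. faecalis) or BHI agar (E. faecium), incubated 37 °C for 18–22 h. MBC is the concentration giving >99% reduction in bacterial count. MBC50 is the value for 50% of isolates.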

[4] = tested on: Enterococcus faecalis; experiment: Antibacterial activity against vancomycin-resistant Enterococcus faecalis HM-201 infected in Caenorhabditis elegans AU37 assessed as reduction in bacterial burden at 20 ug/ml after 18 hrs by CFU-based […] analysis relative to control; assay type: functional
Procedure, shortened: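 C. elegans AU37 adults infected on an E. faecalis HM-201 lawn for 2 h, washed in M9, 20–25 worms per well. Treated in triplicate with 20 μg/mL, with water as negative control. Worms washed, lysed with silicon carbide by vortexing, diluted serially and plated on TSA with 50 μg/mL gentamicin. CFU counted after 18 h at 37 °C and expressed as % reduction versus untreated worms.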

[5] = tested on: Enterococcus faecium; experiment: Antibacterial activity against vancomycin-resistant Enterococcus faecium clinical isolates after 18 to 22 hrs by broth microdilution method; assay type: functional; procedure, shortened: as §2
[6] = tested on: Enterococcus faecium; experiment: Antibacterial activity against Enterococcus faecium clinical isolates after 18 to 22 hrs by broth microdilution method; assay type: functional
Procedure, shortened: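 Enterococcus faecium grown in BHI. MIC by CLSI broth microdilution, 37 °C for 18–22 h. Lowest concentration with no visible growth taken as MIC, reported as MIC50 across the isolates.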

[7] = tested on: Bacillus subtilis; experiment: Antibacterial activity against Bacillus subtilis assessed as misshapen cells at 5 times MIC after 2 hrs in presence of methylsulfonyl methane by phase contrast microscopic analysis; assay type: functional; procedure, shortened: as §1
[8] = tested on: Enterococcus faecalis; experiment: Inhibition of UPPP-mediated peptidoglycan biosynthesis in Enterococcus faecalis NR-31975 assessed as accumulation of UDP-N-acetylmuramyl-pentapeptide at 10 times MIC after 30 mins by HPLC-MS analysis
Procedure, shortened: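 Pellets boiled 30 min. UDP-N-acetylmuramyl-pentapeptide measured by HPLC-TOF MS on a phenyl column, 5–20% acetonitrile/0.1% formic acid gradient, positive ESI.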

[9] = tested on: Enterococcus faecalis; experiment: Bactericidal activity against vancomycin-resistant Enterococcus faecalis clinical isolates after 18 to 22 hrs by broth microdilution method; assay type: functional; procedure, shortened: as §3
[10] = tested on: Enterococcus faecalis; experiment: Antibacterial activity against vancomycin-resistant Enterococcus faecalis clinical isolates after 18 to 22 hrs by broth microdilution method; assay type: functional; procedure, shortened: as §2
[11] = tested on: Bacillus subtilis; experiment: Antibacterial activity against Bacillus subtilis assessed as bending of cells at 5 times MIC after 2 hrs in presence of methylsulfonyl methane by phase contrast microscopic analysis; assay type: functional; procedure, shortened: as §1
[12] = tested on: Escherichia coli; experiment: Antibacterial activity against Escherichia coli O157:H7 ATCC 35150 after 18 to 22 hrs in presence of 1/4 times MIC colistin by broth microdilution method; assay type: functional
[13] = tested on: Acinetobacter baumannii; experiment: Antibacterial activity against Acinetobacter baumanii ATCC 19606 after 18 to 22 hrs in absence of colistin by broth microdilution method; assay type: functional; details: ATCC 19606 = CIP 70.34 = JCM 6841
Procedure, shortened: (§4)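 Broth microdilution per CLSI guidelines. Gram-negatives grown in TSB. Each strain tested alone and again with colistin at ¼ × MIC to permeabilize the outer membrane. Plates incubated at 37 °C for 18–22 h. MIC read as the lowest concentration showing no visible growth.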

[14] = tested on: Pseudomonas aeruginosa; experiment: Antibacterial activity against Pseudomonas aeruginosa ATCC 15442 after 18 to 22 hrs in absence of colistin by broth microdilution method; assay type: functional
[15] = tested on: Klebsiella pneumoniae; experiment: Antibacterial activity against Klebsiella pneumoniae BAA-1706 after 18 to 22 hrs in absence of colistin by broth microdilution method; assay type: functional
[16] = tested on: Klebsiella pneumoniae; experiment: Antibacterial activity against Klebsiella pneumoniae BAA-1706 after 18 to 22 hrs in presence of 1/4 times MIC colistin by broth microdilution method; assay type: functional; procedure, shortened: as §4
[17] = tested on: Acinetobacter baumannii; experiment: Antibacterial activity against Acinetobacter baumanii ATCC 19606 after 18 to 22 hrs in presence of 1/4 times MIC colistin by broth microdilution method; assay type: functional; details: ATCC 19606 = CIP 70.34 = JCM 6841; procedure, shortened: as §4
[18] = tested on: Enterobacter cloacae; experiment: Antibacterial activity against Enterobacter cloacae BAA-1154 after 18 to 22 hrs in presence of 1/4 times MIC colistin by broth microdilution method; assay type: functional; procedure, shortened: as §4
[19] = tested on: Pseudomonas aeruginosa; experiment: Antibacterial activity against Pseudomonas aeruginosa ATCC 15442 after 18 to 22 hrs in presence of 1/4 times MIC colistin by broth microdilution method; assay type: functional; procedure, shortened: as §4
[20] = tested on: Enterobacter cloacae; experiment: Antibacterial activity against Enterobacter cloacae BAA-1154 after 18 to 22 hrs in absence of colistin by broth microdilution method; assay type: functional
[21] = tested on: Escherichia coli; experiment: Antibacterial activity against Escherichia coli O157:H7 ATCC 35150 after 18 to 22 hrs in absence of colistin by broth microdilution method; assay type: functional
[22] = Induction of proton motive force collapse in Escherichia coli inverted membrane vesicle in presence of ATP-driven PMF generation system by ACMA-based fluorescence assay; assay type: functional, cell membranes
Procedure, shortened: (§5)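 E. coli inverted membrane vesicles (0.1 mg/mL membrane protein) with 2 μM ACMA and 0.5 mM ATP or succinate, in 10 mM HEPES-KOH, 5 mM MgSO4, 100 mM KCl, pH 7.5. Proton gradient followed by ACMA fluorescence (ex 410/em 480 nm). EC50 taken from dose-response curves. CCCP used as reference uncoupler.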

[23] = Induction of proton motive force collapse in Escherichia coli inverted membrane vesicle in presence of succinate/O2-driven PMF generation system by ACMA-based fluorescence assay; assay type: functional, cell membranes; procedure, shortened: as §5

## CN[C@H](CC(C)C)C(=O)N[C@H]1C(=O)N[C@@H](CC(N)=O)C(=O)N[C@H]2C(=O)N[C@H]3C(=O)N[C@H](C(=O)N[C@H](C(=O)O)c4cc(O)cc(O)c4-c4cc3ccc4O)[C@H](O)c3ccc(c(Cl)c3)Oc3cc2cc(c3O[C@@H]2O[C@H](CO)[C@@H](O)[C@H](O)[C@H]2O[C@H]2C[C@](C)(N)[C@H](O)[C@H](C)O2)Oc2ccc(cc2Cl)[C@H]1O [VANCOMYCIN]
[1]
  Activity: Active
[2]
  MIC50: 1 µg/mL (≈ 0.69 µM)
[3]
  MBC50: >64 µg/mL
[4]
  Activity: inactive
[5]
  MIC50: > 64 µg/mL
[6]
  MIC50: 1 µg/mL (≈ 0.69 µM)
[7]
  Activity: Active
[8]
  inhibition: Active
[9]
  MBC50: >64 µg/mL
[10]
  MIC50: > 64 µg/mL
[11]
  Activity: Active

## CC[C@H]1OC(=O)[C@H](C)[C@@H](O[C@H]2C[C@@](C)(OC)[C@@H](O)[C@H](C)O2)[C@H](C)[C@@H](O[C@@H]2O[C@H](C)C[C@H](N(C)C)[C@H]2O)[C@](C)(O)C[C@@H](C)C(=O)[C@H](C)[C@@H](O)[C@]1(C)O [ERYTHROMYCIN]
[12]
  MIC: 1 µg/mL
[13]
  MIC: 8 µg/mL (≈ 10.9 µM)
[14]
  MIC: 128 µg/mL (≈ 174 µM)
[15]
  MIC: 128 µg/mL (≈ 174 µM)
[16]
  MIC: 0.5 µg/mL
[17]
  MIC: 0.5 µg/mL
[18]
  MIC: 1 µg/mL
[19]
  MIC: 1 µg/mL
[20]
  MIC: 128 µg/mL (≈ 174 µM)
[21]
  MIC: 64 µg/mL (≈ 87.2 µM)

## N#CC(C#N)=NNc1cccc(Cl)c1 [CARBONYL CYANIDE M-CHLOROPHENYLHYDRAZONE]
[22]
  EC50: 400 nM
[23]
  EC50: 200 nM
